Source: ChEMBL document CHEMBL2424573 (J Med Chem, 2013)

Key:
Protease [1] = molecular target: T1, Protease (Human immunodeficiency virus 1, UniProt Q9YQ12); assay: Inhibition of HIV1 LAI protease by fluorescence assay
[2] = system: Human immunodeficiency virus 1; assay: Ratio of EC50 for wild type HIV1 ERS104pre to EC50 for multidrug-resistant HIV1 TM harboring L10I/K14R/R41K/M46L/I54V/L63P/A71V/V82A/L90M/I93L protease-encoding region mutant; format: functional
Method in brief: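 Antiviral EC50 was measured against wild-type HIV-1ERS104pre and against multidrug-resistant isolates. The fold change is the EC50 for each isolate divided by the wild-type EC50. Assays were run in duplicate. Values are means (±1 standard deviation) from two or three independent experiments.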

[3] = system: Human immunodeficiency virus 1; assay: Ratio of EC50 for wild type HIV1 ERS104pre to EC50 for multidrug-resistant HIV1 G harboring L10I/V11I/T12E/I15V/L19I/R41K/M46L/L63P/A71T/V82A/L90M protease-encoding region mutant; format: functional
[4] = system: Human immunodeficiency virus 1; assay: Ratio of EC50 for wild type HIV1 ERS104pre to EC50 for multidrug-resistant HIV1 C harboring L10I/I15V/K20R/L24I/M36I/M46L/I54V/I62V/L63P/K70Q/V82A/L89M protease-encoding region mutant; format: functional
[5] = system: Human immunodeficiency virus 1; assay: Antiviral activity against multidrug-resistant HIV1 TM harboring L10I/K14R/R41K/M46L/I54V/L63P/A71V/V82A/L90M/I93L protease-encoding region mutant infected in human PHA-PBMC cells assessed as inhibition of p24 Gag protein production; format: functional, organism-based; settings: Human immunodeficiency virus 1, TM
Method in brief: (§1)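 EC50 was determined against each clinical isolate and wild-type HIV-1ERS104pre. Assays were run in duplicate, and values are means (±1 standard deviation) of two or three independent experiments.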

[6] = system: Human immunodeficiency virus 1; assay: Antiviral activity against multidrug-resistant HIV1 C harboring L10I/I15V/K20R/L24I/M36I/M46L/I54V/I62V/L63P/K70Q/V82A/L89M protease-encoding region mutant infected in human PHA-PBMC cells assessed as inhibition of p24 Gag protein production; format: functional, organism-based; settings: Human immunodeficiency virus 1, C; method in brief: as §1
[7] = system: Human immunodeficiency virus 1; assay: Antiviral activity against wild type HIV1 ERS104pre infected in human PHA-PBMC cells assessed as inhibition of p24 Gag protein production; format: functional, organism-based; settings: Human immunodeficiency virus 1, ERS104pre; method in brief: as §1
[8] = system: Human immunodeficiency virus 1; assay: Ratio of amprenavir EC50 to compound EC50 for wild type HIV-1 ERS104pre; format: functional
[9] = system: Human immunodeficiency virus 1; assay: Antiviral activity against multidrug-resistant HIV1 G harboring L10I/V11I/T12E/I15V/L19I/R41K/M46L/L63P/A71T/V82A/L90M protease-encoding region mutant infected in human PHA-PBMC cells assessed as inhibition of p24 Gag protein production.; format: functional, organism-based; settings: Human immunodeficiency virus 1, G; method in brief: as §1
[10] = system: Human immunodeficiency virus 1; assay: Antiviral activity against HIV1 LAI infected in human MT2 cells by MTT assay; format: functional, organism-based; settings: Human immunodeficiency virus 1, LAI
Method in brief: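 MT-2 human T-lymphoid cells (2 × 10^3) were exposed to 100 TCID50 of HIV-1LAI and cultured in the presence of protease inhibitor. IC50 was determined by MTT assay and reported as the mean of at least two experiments.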

Protease [11] = molecular target: T1, Protease; assay: Inhibition of HIV1 protease
[12] = system: Human immunodeficiency virus 1; assay: Antiviral activity against HIV1 LAV; format: functional, organism-based; settings: Human immunodeficiency virus 1, LAV

T1 sequence (Q9YQ12 whole entry): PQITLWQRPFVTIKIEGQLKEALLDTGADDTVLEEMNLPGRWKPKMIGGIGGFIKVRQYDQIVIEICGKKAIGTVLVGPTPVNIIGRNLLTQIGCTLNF

COc1ccc(S(=O)(=O)N(CC(C)C)C[C@@H](O)[C@H](Cc2ccccc2)NC(=O)O[C@H]2CC(C)(C)C[C@H]3O[C@@H]4OCC[C@@H]4[C@@H]23)cc1
Ki (Protease [1]): 8.8 nM

CC(C)CN(C[C@@H](O)[C@H](Cc1ccccc1)NC(=O)O[C@H]1CCOC1)S(=O)(=O)c1ccc(N)cc1
Ratio EC50 [2]: 16 | Ratio EC50 [3]: 16 | Ratio EC50 [4]: 12 | EC50 [5]: 448 nM | EC50 [6]: 325 nM | EC50 [7]: 28 nM

COc1ccc(S(=O)(=O)N(CC(C)C)C[C@@H](O)[C@H](Cc2ccccc2)NC(=O)O[C@H]2CCC[C@H]3O[C@@H]4OCC[C@@H]4[C@@H]23)cc1
Ratio EC50 [8]: 10 | Ratio EC50 [2]: 4 | Ratio EC50 [3]: 3 | Ratio EC50 [4]: 2 | EC50 [5]: 16 nM | EC50 [9]: 12 nM | EC50 [6]: 8 nM | EC50 [7]: 3.6 nM | IC50 [10]: 1.9 nM | Ki (Protease [1]): 0.01 nM

COc1ccc(S(=O)(=O)N(CC(C)C)C[C@@H](O)[C@H](Cc2ccccc2)NC(=O)O[C@@H]2COC[C@@H]3O[C@H]4OCC[C@H]4[C@@H]32)cc1
IC50 [10]: 260 nM | Ki (Protease [1]): 3.1 nM

COc1ccc(S(=O)(=O)N(CC(C)C)C[C@@H](O)[C@H](Cc2ccccc2)NC(=O)O[C@H]2COC[C@H]3O[C@@H]4OCC[C@@H]4[C@@H]23)cc1
Ratio EC50 [3]: 10 | Ratio EC50 [4]: 4 | EC50 [9]: 79.5 nM | EC50 [6]: 32.9 nM | EC50 [7]: 8.3 nM | IC50 [10]: 4.5 nM | Ki (Protease [1]): 0.021 nM

COc1ccc(S(=O)(=O)N(CC(C)C)C[C@@H](O)[C@H](Cc2ccccc2)NC(=O)O[C@@H]2CCC[C@@H]3O[C@H]4OCC[C@H]4[C@@H]32)cc1
IC50 [10]: 240 nM | Ki (Protease [1]): 0.45 nM

COc1ccc(S(=O)(=O)N(CC(C)C)C[C@@H](O)[C@H](Cc2ccccc2)NC(=O)O[C@H]2CO[C@H]3O[C@@H]4OCC[C@@H]4[C@H]32)cc1
Ki (Protease [11]): 0.0059 nM | IC50 [12]: 1.8 nM

COc1ccc(S(=O)(=O)N(CC(C)C)C[C@@H](O)[C@H](Cc2ccccc2)NC(=O)O[C@@H]2CS(=O)(=O)C[C@@H]3O[C@H]4OCC[C@H]4[C@@H]32)cc1
IC50 [10]: > 1000 nM | Ki (Protease [1]): 10.5 nM

COc1ccc(S(=O)(=O)N(CC(C)C)C[C@@H](O)[C@H](Cc2ccccc2)NC(=O)O[C@H]2CS(=O)(=O)C[C@H]3O[C@@H]4OCC[C@@H]4[C@@H]23)cc1
IC50 [10]: > 1000 nM | Ki (Protease [1]): 0.6 nM

COc1ccc(S(=O)(=O)N(CC(C)C)C[C@@H](O)[C@H](Cc2ccccc2)NC(=O)O[C@H]2CCC[C@H]3O[C@@H]4OCCC[C@@H]4[C@@H]23)cc1
IC50 [10]: 48 nM | Ki (Protease [1]): 0.41 nM

COc1ccc(S(=O)(=O)N(CC(C)C)C[C@@H](O)[C@H](Cc2ccccc2)NC(=O)O[C@@H]2CC(C)(C)C[C@@H]3O[C@H]4OCC[C@H]4[C@@H]32)cc1
Ki (Protease [1]): 139 nM
